From ChEMBL document CHEMBL4732211, “Multifunctional agents based on benzoxazolone as promising therapeutic drugs for diabetic nephropathy” (Eur J Med Chem, 2021)
Active and inactive are the calls of the source. The rule behind the calls is not given here.

What was measured:
[1] = biological target: Aldo-keto reductase family 1 member B1 (Rattus norvegicus, UniProt P07943); assay: Inhibition of Wistar rat lens ALR2 assessed as reduction in NADPH oxidation using D,L-glyceraldehyde and NADPH as substrate preincubated for 10 mins followed by substrate addition and measured for 4 mins by spectrophotometric analysis; assay type: tissue-based
[2] = organism: Rattus norvegicus; assay: Selectivity index, ratio of IC50 for Wistar rat kidney ALR1 to IC50 for Wistar rat lens ALR2
Outline: (§1)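 Aldose reductases (ALR2, ALR1) prepared from Wistar rats (200-250 g). NADPH loss followed at 340 nm for 4 min after substrate start, following 10 min preincubation. ALR2: pH 6.2 phosphate, 30 °C, NADPH 0.10 mM, D,L-glyceraldehyde 10 mM. ALR1: pH 7.2, 37 °C, NADPH 0.12 mM, D-glucuronate 20 mM. 0.5% DMSO; non-enzymatic rate subtracted. IC50 from log dose-response with ≥3 concentrations (20-80% inhibition), triplicate.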

[3] = biological target: Aldo-keto reductase family 1 member B1 (Rattus norvegicus) (UniProt P07943); assay: Potency index, ratio of IC50 of epalrestat to IC50 of compound for inhibition of Wistar rat lens ALR2 using D,L-glyceraldehyde and NADPH as substrate preincubated for 10 mins followed by substrate addition and measured for 4 mins by spectrophotometric analysis; assay type: tissue-based; settings: time 14.0 min; outline: as §1
[4] = Antioxidant activity assessed as DPPH radical scavenging activity at 10 uM after 30 mins by spectrophotometric analysis; assay type: functional
Outline: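 DPPH in methanol (1 mL, 0.025 mg/mL) plus methanol 1.9 mL and compound in methanol, final 100, 50 and 10 µM; absorbance at 517 nm. Scavenging % = 1 − (A_sample − A_blank)/A_control, where the blank is compound without DPPH. Trolox reference.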

[5] = tested on: Brain; assay: Antioxidant activity in rat brain assessed as inhibition of lipid peroxidation at 50 to 100 uM by TBARS assay; assay type: functional, tissue-based; settings: dose 50-100 µM
Outline: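 Rat brain freshly homogenized in ice-cold saline and centrifuged; supernatant protein measured by Coomassie. Hydroxyl radical-driven lipid peroxidation read as MDA/TBARS with a commercial kit.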

[6] = Inhibition of polyol pathway in STZ-induced Kunming mouse model of diabetes assessed as decrease in sorbitol level in kidney cortex at 160 mg/kg, po administered daily via gavage for 8 weeks and measured at 6 hrs post-final drug dose by fluorospectrophotometric analysis; assay type: functional; settings: 1344 h
[7] = Inhibition of polyol pathway in STZ-induced Kunming mouse model of diabetes assessed as decrease in sorbitol level in kidney cortex at 80 mg/kg, po administered QD via gavage for 4 weeks and measured at 6 hrs post-final drug dose by fluorospectrophotometric analysis; assay type: functional; settings: 672 h
[8] = tested on: Mus musculus; assay: Antioxidant activity in STZ-induced diabetic Kunming mouse assessed as reduction in liver MDA level at 80 mg/kg, po administered daily via gavage for 8 weeks and measured at 6 hrs post-final drug dose relative to STZ-treated group; assay type: functional; settings: 1344 h
[9] = tested on: Mus musculus; assay: Antioxidant activity in STZ-induced diabetic Kunming mouse assessed as reduction in liver MDA level at 160 mg/kg, po administered daily via gavage for 8 weeks and measured at 6 hrs post-final drug dose relative to STZ-treated group; assay type: functional; settings: 1344 h
[10] = tested on: Mus musculus; assay: Antioxidant activity in STZ-induced diabetic Kunming mouse assessed as reduction in liver MDA level at 80 mg/kg, po administered QD via gavage for 4 weeks and measured at 6 hrs post-final drug dose relative to STZ-treated group; assay type: functional; settings: 672 h
[11] = tested on: Mus musculus; assay: Antioxidant activity in STZ-induced diabetic Kunming mouse assessed as reduction in liver MDA level at 80 mg/kg, po administered daily via gavage for 8 weeks and measured at 6 hrs post-final drug dose relative to normal group; assay type: functional; settings: 1344 h
[12] = tested on: Mus musculus; assay: Antioxidant activity in STZ-induced diabetic Kunming mouse assessed as rise in liver MDA level at 160 mg/kg, po administered daily via gavage for 8 weeks and measured at 6 hrs post-final drug dose relative to normal group; assay type: functional
[13] = tested on: Mus musculus; assay: Antioxidant activity in STZ-induced diabetic Kunming mouse assessed as rise in liver MDA level at 80 mg/kg, po administered QD via gavage for 4 weeks and measured at 6 hrs post-final drug dose relative to normal group; assay type: functional
[14] = tested on: Mus musculus; assay: Antioxidant activity in STZ-induced diabetic Kunming mouse assessed as increase in SOD level in kidney at 160 mg/kg, po administered daily via gavage for 8 weeks and measured at 6 hrs post-final drug dose; assay type: functional
[15] = tested on: Mus musculus; assay: Antioxidant activity in STZ-induced diabetic Kunming mouse assessed as increase in GSH level in kidney at 80 mg/kg, po administered daily via gavage for 8 weeks and measured at 6 hrs post-final drug dose by microplate reader analysis; assay type: functional
[16] = tested on: Mus musculus; assay: Antioxidant activity in STZ-induced diabetic Kunming mouse assessed as increase in GSH level in kidney at 160 mg/kg, po administered daily via gavage for 8 weeks and measured at 6 hrs post-final drug dose by microplate reader analysis; assay type: functional
[17] = tested on: Mus musculus; assay: Antioxidant activity in STZ-induced diabetic Kunming mouse assessed as increase in GSH level in kidney at 80 mg/kg, po administered QD via gavage for 4 weeks and measured at 6 hrs post-final drug dose by microplate reader analysis; assay type: functional
[18] = tested on: Mus musculus; assay: Antidiabetic activity in STZ-induced Kunming mouse model of diabetes assessed as reduction in blood glucose level at 160 mg/kg, po administered daily via gavage for 8 weeks and measured at week 2; assay type: functional; settings: 336 h, time 2 weeks
[19] = tested on: Mus musculus; assay: Antidiabetic activity in STZ-induced Kunming mouse model of diabetes assessed as reduction in blood glucose level at 160 mg/kg, po administered daily via gavage for 8 weeks and measured at week 4; assay type: functional; settings: 672 h, time 4 weeks
[20] = tested on: Mus musculus; assay: Antidiabetic activity in STZ-induced Kunming mouse model of diabetes assessed as reduction in blood glucose level at 80 mg/kg, po administered daily via gavage for 8 weeks and measured at week 2; assay type: functional; settings: 336 h, time 2 weeks
[21] = tested on: Mus musculus; assay: Reno-protective activity in STZ-induced Kunming mouse model of diabetes assessed as urinary total protein excretion at 80 mg/kg, po administered daily via gavage for 8 weeks and measured at week 6 relative to control; assay type: functional; settings: time 6 weeks
[22] = tested on: Mus musculus; assay: Reno-protective activity in STZ-induced Kunming mouse model of diabetes assessed as reduction in albumin to creatinine ratio at 160 mg/kg, po administered daily via gavage for 8 weeks; assay type: functional; settings: 1344 h
[23] = tested on: Mus musculus; assay: Reno-protective activity in STZ-induced Kunming mouse model of diabetes assessed as reduction in kidney lesions and appearance of normal structure at 80 to 160 mg/kg, po administered daily via gavage for 8 weeks by H and E staining based histological analysis; assay type: functional, organism-based; settings: dose 80-160 mg/kg
[24] = tested on: Mus musculus; assay: Reno-protective activity in STZ-induced Kunming mouse model of diabetes assessed as glomerular atrophy and inflammatory cell infiltration at 160 mg/kg, po administered daily via gavage for 8 weeks by H and E staining based histological analysis; assay type: functional, organism-based
[25] = tested on: Mus musculus; assay: Reno-protective activity in STZ-induced Kunming mouse model of diabetes assessed as normal kidney structure at 80 mg/kg, po administered QD via gavage for 4 weeks by H and E staining based histological analysis; assay type: functional, organism-based
[26] = tested on: Mus musculus; assay: Antidiabetic activity in STZ-induced Kunming mouse model of diabetes assessed as reduction in blood glucose level at 80 mg/kg, po administered QD via gavage for 4 weeks and measured at week 2 to 4; assay type: functional, organism-based; settings: time 2-4 weeks
[27] = tested on: Mus musculus; assay: Antidiabetic activity in STZ-induced Kunming mouse model of diabetes assessed as reduction in blood glucose level at 80 to 160 mg/kg, po administered daily via gavage for 8 weeks and measured at 2 to 5 hrs post-last drug dose; assay type: functional, organism-based; settings: dose 80-160 mg/kg

COc1cc(/C=C/c2cccc3c2oc(=O)n3CC(=O)O)ccc1O
IC50 [1]: 6.9 nM | Ratio IC50 [2]: 710 | Ratio IC50 [3]: 15 | Activity [4]: 22.7% | Activity [5]: Active | inhibition in vivo at 160 mg/kg [6]: 18% | inhibition in vivo at 80 mg/kg [7]: 24% | inhibition in vivo at 80 mg/kg [8]: 67% | inhibition in vivo at 160 mg/kg [9]: 45% | inhibition in vivo at 80 mg/kg [10]: 54% | inhibition in vivo at 80 mg/kg [11]: 16% | Activity [12]: 39% | Activity [13]: 15% | Activity [14]: 38% | Activity [15]: 170% | Activity [16]: 210% | Activity [17]: 150% | inhibition in vivo at 160 mg/kg [18]: 35% | inhibition in vivo at 160 mg/kg [19]: 23% | inhibition in vivo at 80 mg/kg [20]: 18% | Activity [21]: 50% | inhibition in vivo at 160 mg/kg [22]: 79% | Activity [23]: Active | Activity [24]: inactive | Activity [25]: Active | Activity [26]: Active | Activity [27]: Active
